Screening data deposited in PubChem BioAssay by several laboratories.
A selection: hits, their analogues and other compounds. The true share with any hit is near 1.4%.
NR2E3 ag-1: NR2E3 agonists in two-hybrid cells, primary screen, cell-based, luminescence, CHO-S, Gal4-NCOR/VP16-NR2E3; Photoreceptor-specific nuclear receptor (Homo sapiens), Q9Y5X4; luciferase; inhibition of corepressor binding, % at 3.98 µM; actives 0.35% (n = 360,000); AID 602229, 2012;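 active = inhibition above the mean of all tested compounds plus 3 SD, cut at about 70% in these data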;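 note: higher means lower luciferase signal from less NR2E3 corepressor binding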
PG9 Ab binder: binders of HIV-1 gp120 antibody PG9, primary screen, biochemical, TR-FRET; HIV-1 gp120 / PG9 antibody interaction; TR-FRET gp120-PG9 antibody binding; inhibition, % at 6.7 µM; actives 0.43% (n = 360,000); in the data active = inhibition above about 8.5%
Rev-erbA mod: modulators of Rev-erb alpha DNA binding, primary screen, biochemical, FITC-DNA, fluorescence polarization, uHTS; Nuclear receptor subfamily 1 group D member 1 (Homo sapiens), P20393; Rev-erbα–FITC-DNA binding, 90 min; activity, % at 10 µM; actives 0.79% (n = 370,000); AID 1259318, 2017;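 active = activity above about 14%, limit read from the data; passing the limit was not always enough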
Target sequence (P20393 whole entry, looked up): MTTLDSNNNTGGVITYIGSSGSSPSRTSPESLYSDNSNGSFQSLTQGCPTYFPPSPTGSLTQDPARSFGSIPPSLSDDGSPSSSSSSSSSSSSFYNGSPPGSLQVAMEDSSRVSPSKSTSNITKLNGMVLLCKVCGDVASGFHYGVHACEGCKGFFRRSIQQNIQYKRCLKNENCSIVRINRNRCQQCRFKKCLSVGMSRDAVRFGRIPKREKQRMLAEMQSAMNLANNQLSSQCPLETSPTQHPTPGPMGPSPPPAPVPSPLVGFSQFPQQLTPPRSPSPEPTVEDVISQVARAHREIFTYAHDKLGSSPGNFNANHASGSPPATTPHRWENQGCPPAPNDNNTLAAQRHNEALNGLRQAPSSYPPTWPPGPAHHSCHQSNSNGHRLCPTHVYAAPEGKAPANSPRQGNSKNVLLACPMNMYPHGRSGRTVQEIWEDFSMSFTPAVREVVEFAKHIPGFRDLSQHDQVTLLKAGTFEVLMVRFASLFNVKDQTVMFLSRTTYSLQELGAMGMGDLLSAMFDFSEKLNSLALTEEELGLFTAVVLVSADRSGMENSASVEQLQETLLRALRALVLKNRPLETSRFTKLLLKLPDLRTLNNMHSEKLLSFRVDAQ
NR2E3 ag-2: inhibitors of NR2E3-RetCOR corepressor binding, primary screen, NR2E3 agonist project, biochemical, TR-FRET, GST-NR2E3, biotin-RetCOR; Photoreceptor-specific nuclear receptor (Homo sapiens), Q9Y5X4; 1536-well; inhibition of corepressor binding, % at 4.78 µM; actives 0.12% (n = 320,000);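 active = percent inhibition above the cutoff of mean plus 3 SD of all tested compounds, set per screening campaign, cut at about 20% in these data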
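Material: NR2E3–RetCOR corepressor complex / Amount: 1.35 nM GST-NR2E3 / Medium: Tris pH 7.5 / Compound: single nominal compound dose of 4.8 µM / Incubation: 5 h at 4 °C / Technique: TR-FRET, Eu(K)-anti-GST donor, streptavidin-D2 acceptor, ex 340, em 617/671 nm / Read-out basis: percent loss of FRET ratio relative to control wells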
NR1D1 mod conf: modulators of Rev-erb alpha DNA binding, confirmation, biochemical, FITC-DNA, fluorescence polarization, single point; activation, % at 25 µM; 90 min; shares compounds with Rev-erbA mod; actives 61% (n = 3,000);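 active = activation at or above a set limit, or at least 3 SD above the negative control mean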
RORg DNA counter: modulation of RORgamma DNA binding, dose response, counter-screen for Rev-erb alpha modulator project, biochemical, fluorescence polarization, FITC-DNA; purified RORgamma protein-FITC-DNA binding; IC50, µM; shares compounds with Rev-erbA mod; actives 8% (n = 910);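 active = Compounds whose fitted half-maximal concentration for disrupting protein-DNA binding is below 10 micromolar; the record names Rev-erb in its text, so the target is in doubt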
Each line names hits and unclear results; the compound was inactive in the other large screens (follow-up assays come after a bar, where shown).

O=C(CSc1nc2ccccc2c(=O)n1-c1ccc(F)c(Cl)c1)Nc1cccc(S(=O)(=O)N2CCOCC2)c1	Rev-erbA mod 38 | NR1D1 mod conf 19
O=C(Nc1ccnc(-c2cccnc2)n1)c1ccc(F)cc1	none (no result: NR2E3 ag-1, PG9 Ab binder, Rev-erbA mod)
CCN(CC)c1ccc(/C=C(/C#N)C(=O)NCc2ccccc2)o1	Rev-erbA mod 25 | NR1D1 mod conf inactive
CCOc1ccc2nc(SCC(=O)N3c4ccccc4Sc4ccccc43)c(C#N)cc2c1	Rev-erbA mod 142 | NR1D1 mod conf 61 | RORg DNA counter inactive
COc1cc(NCc2ccc3nc(N)nc(N)c3c2C)cc(OC)c1OC	none (no result: NR2E3 ag-1, PG9 Ab binder, NR2E3 ag-2)
O=c1c2cnn(-c3ccccc3)c2nc(-c2cccs2)n1-c1ccc(Cl)cc1	Rev-erbA mod 23 | NR1D1 mod conf inactive
O=C1N/C(=C\c2ccc(N3CCOCC3)c(F)c2)C(=O)N1Cc1ccccc1	Rev-erbA mod 28 | NR1D1 mod conf inactive
N#C/C(=C(/O)C(Cl)c1ccccc1)c1nc2ccccc2s1 (stereo not drawn)	Rev-erbA mod 76 | NR1D1 mod conf 49 | RORg DNA counter inactive
CCOc1ccc(S(=O)(=O)N2CCCCC2)cc1NC(=O)c1cccnc1OCC	none (no result: NR2E3 ag-2)
Cc1ccccc1NCC(=O)N/N=C/c1ccc[nH]1	none (no result: NR2E3 ag-1, PG9 Ab binder, NR2E3 ag-2)
CCC(=O)N1CCC(C)(C(=O)Nc2ccc3c(c2)OCO3)C1 (stereo not drawn)	none (no result: NR2E3 ag-2)
Cn1c(SCC(=O)NC2CCCCC2)nnc1-c1cc2cc(Cl)ccc2o1	Rev-erbA mod 101 | NR1D1 mod conf 27
CCCCn1nnnc1C(c1ccccc1)N1CCN(c2c(Cl)cncc2Cl)CC1 (stereo not drawn)	none (no result: NR2E3 ag-2)
COc1cc(/C=C/c2noc(-c3ccccc3O)n2)cc(OC)c1OC	Rev-erbA mod 51.0 | NR1D1 mod conf 24.6
CC(C)CNc1nnnc2c1sc1nc(N3CCOCC3)c3c(c12)CC(C)(C)SC3	none
COc1cc(Cl)ccc1OC1(C)CCN(Cc2c(F)cccc2F)C1 (stereo not drawn)	none (no result: NR2E3 ag-2)
Cc1cc(C(C)c2ccccc2)c(O)c(CN2CCOCC2)c1C (stereo not drawn)	Rev-erbA mod 33 | NR1D1 mod conf 43 | RORg DNA counter inactive
COc1cc(C(=O)Nc2ccccc2-c2nnn(CC(N)=O)n2)cc(OC)c1OC	none
Cc1ccc[n+](-c2nc([O-])sc2/C=N/Nc2ccc([N+](=O)[O-])cc2)c1	Rev-erbA mod 26 | NR1D1 mod conf inactive
CCOC(=O)c1sc2ccc(S(=O)(=O)N3CC(C)CC(C)C3)cc2c1N (stereo not drawn)	Rev-erbA mod 27.8 | NR1D1 mod conf 18.2
COC(=O)c1c(NC(=O)c2ccc(Br)s2)sc2c1CCC2	Rev-erbA mod 25 | NR1D1 mod conf 28
CCc1nc2c(OCC3COc4ccccc4O3)cccn2c1N(C)C(=O)c1ccc(OC)cc1 (stereo not drawn)	none (no result: NR2E3 ag-2)
CC1(C)Cc2c(sc(NC(=O)COc3ccc(Cl)cc3)c2C(N)=O)C(C)(C)N1	Rev-erbA mod 16 | NR1D1 mod conf inactive
Cc1ccc(NC(=O)CNC(=O)c2ccc(Oc3ccccc3)cc2)nc1	none
CC(=O)Nc1ccc2ccc3cccc4ccc1c2c34	Rev-erbA mod 33.0 | NR1D1 mod conf 28.4
CCOC(=O)C1(Cc2ccccc2)CCN(Cc2ccccc2OC)CC1	none (no result: NR2E3 ag-1, PG9 Ab binder, NR2E3 ag-2)
Cc1ccc2nc(-c3ccccc3)c(Cc3cccc(Cl)c3)n2c1	none (no result: NR2E3 ag-2)
COc1cccc(CNC(=O)c2cc(S(=O)(=O)N3CCCCC3)ccc2C)c1	none (no result: NR2E3 ag-2)
C=CCNc1nc(NCc2ccc(NC(C)=O)cc2)c2sc(-c3ccccc3)cc2n1	Rev-erbA mod 65 (no result: NR2E3 ag-2) | NR1D1 mod conf 76 | RORg DNA counter inactive
